What was measured:
Type in all cases: functional
[1] = Antioxidant activity assessed as hydroxyl radical scavenging rate at 1 g/L relative to control
Outline: (§1)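 Hydroxyl radical scavenging was read as absorbance of the reaction solution at 510 nm by a fixed reaction time method. Derivatives were tested at 0.2–1.2 g/L, with sesamol as positive control. Values are means ± SD from at least eight independent experiments, each in triplicate (n = 3), with t-tests (p < 0.05).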

[2] = Antioxidant activity assessed as superoxide anion radical scavenging rate at 0.8 g/L relative to control
Outline: (§2)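 Pyrocatechol autoxidation in weak alkaline medium produces a coloured intermediate and superoxide anion; the intermediate absorbs maximally at 320 nm. Scavenging rate was measured at 0.2–1.2 g/L, with sesamol as positive control. Values are means ± SD from at least eight independent experiments, each in triplicate (n = 3), with t-tests (p < 0.05).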

[3] = Antioxidant activity assessed as hydroxyl radical scavenging rate at 0.6 g/L relative to control; outline: as §1
[4] = Antioxidant activity assessed as reduction of potassium ferricyanide trivalent iron into potassium ferrocyanide bivalent iron and ferrous iron by measuring eliminate efficiency at 1.2 g/L relative to control; parameters: scale not given: the % may be the effect or the level left
Outline: (§3)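 Reducing capacity was read as absorbance at 700 nm, where higher absorbance means greater reducing ability. Tested at 0.2–1.2 g/L against sesamol as positive control. Values are means from at least eight independent experiments, each in triplicate (n = 3), with t-tests (p < 0.05).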

[5] = Antioxidant activity assessed as reduction in lipid peroxidation by measuring antiperoxide-index at 0.8 g/L by thiobarbituric acid method relative to control; parameters: scale not given: the % may be the effect or the level left
Outline: (§4)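 Anti-lipid-peroxidation (antiperoxide index, %) was tested at 0.2–1.2 g/L, with sesamol as positive control. Values are means ± SD from at least eight independent experiments, each in triplicate (n = 3), with t-tests (p < 0.05).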

[6] = Antioxidant activity assessed as superoxide anion radical scavenging rate at 1.2 g/L relative to control; outline: as §2
[7] = Antioxidant activity assessed as superoxide anion radical scavenging rate at 0.4 g/L relative to control; outline: as §2
[8] = Antioxidant activity assessed as reduction in lipid peroxidation by measuring antiperoxide-index at 0.6 g/L by thiobarbituric acid method relative to control; parameters: scale not given: the % may be the effect or the level left; outline: as §4
[9] = Antioxidant activity assessed as hydroxyl radical scavenging rate at 0.8 g/L relative to control; outline: as §1
[10] = Antioxidant activity assessed as reduction of potassium ferricyanide trivalent iron into potassium ferrocyanide bivalent iron and ferrous iron by measuring eliminate efficiency at 0.2 g/L relative to control; parameters: scale not given: the % may be the effect or the level left; outline: as §3
[11] = Antioxidant activity assessed as reduction of potassium ferricyanide trivalent iron into potassium ferrocyanide bivalent iron and ferrous iron by measuring eliminate efficiency at 0.8 g/L relative to control; parameters: scale not given: the % may be the effect or the level left; outline: as §3
[12] = Antioxidant activity assessed as reduction of potassium ferricyanide trivalent iron into potassium ferrocyanide bivalent iron and ferrous iron by measuring eliminate efficiency at 1 g/L relative to control; parameters: scale not given: the % may be the effect or the level left; outline: as §3
[13] = Antioxidant activity assessed as hydroxyl radical scavenging rate at 0.2 g/L relative to control; outline: as §1
[14] = Antioxidant activity assessed as reduction in lipid peroxidation by measuring antiperoxide-index at 1 g/L by thiobarbituric acid method relative to control; parameters: scale not given: the % may be the effect or the level left; outline: as §4
[15] = Antioxidant activity assessed as hydroxyl radical scavenging rate at 1.2 g/L relative to control; outline: as §1
[16] = Antioxidant activity assessed as reduction in lipid peroxidation by measuring antiperoxide-index at 0.4 g/L by thiobarbituric acid method relative to control; parameters: scale not given: the % may be the effect or the level left; outline: as §4
[17] = Antioxidant activity assessed as reduction in lipid peroxidation by measuring antiperoxide-index at 1.2 g/L by thiobarbituric acid method relative to control; parameters: scale not given: the % may be the effect or the level left; outline: as §4
[18] = Antioxidant activity assessed as superoxide anion radical scavenging rate at 1 g/L relative to control; outline: as §2
[19] = Antioxidant activity assessed as hydroxyl radical scavenging rate at 0.4 g/L relative to control; outline: as §1
[20] = Antioxidant activity assessed as reduction of potassium ferricyanide trivalent iron into potassium ferrocyanide bivalent iron and ferrous iron by measuring eliminate efficiency at 0.4 g/L relative to control; parameters: scale not given: the % may be the effect or the level left; outline: as §3
[21] = Antioxidant activity assessed as reduction in lipid peroxidation by measuring antiperoxide-index at 0.2 g/L by thiobarbituric acid method relative to control; parameters: scale not given: the % may be the effect or the level left; outline: as §4
[22] = Antioxidant activity assessed as superoxide anion radical scavenging rate at 0.2 g/L relative to control; outline: as §2
[23] = Antioxidant activity assessed as superoxide anion radical scavenging rate at 0.6 g/L relative to control; outline: as §2
[24] = Antioxidant activity assessed as reduction of potassium ferricyanide trivalent iron into potassium ferrocyanide bivalent iron and ferrous iron by measuring eliminate efficiency at 0.6 g/L relative to control; parameters: scale not given: the % may be the effect or the level left; outline: as §3

SMILES	Activity [1]	Activity [2]	Activity [3]	Activity [4]	Activity [5]	Activity [6]	Activity [7]	Activity [8]	Activity [9]	Activity [10]	Activity [11]	Activity [12]	Activity [13]	Activity [14]	Activity [15]	Activity [16]	Activity [17]	Activity [18]	Activity [19]	Activity [20]	further results
O=c1oc2ccc3c(c2c2cccc(Cl)c12)OCO3	94.4%	85.5%	74.9%	96.1%	84.5%	95%	37.5%	70.4%	89.9%	16.4%	86.5%	95.2%	17.3%	92.9%	95.3%	39.1%	95.7%	94.1%	40.6%	39.3%	Activity [21]: 16.3%; Activity [22]: 16.3%; Activity [23]: 71.3%; Activity [24]: 74.6%
O=c1oc2ccc3c(c2c2c(Cl)cccc12)OCO3	87.4%	79.4%	69.3%	93.6%	82.8%	88.3%	34.8%	69%	83.2%	15.9%	84.3%	92.7%	16.1%	91.1%	88.2%	38.4%	93.8%	87.4%	38.7%	38.2%	Activity [21]: 16%; Activity [22]: 15.2%; Activity [23]: 66.2%; Activity [24]: 72.6%
O=c1oc2ccc3c(c2c2cc(Cl)ccc12)OCO3	97.4%	87%	77.3%	99.8%	87.8%	96.7%	38.1%	73.1%	92.7%	17%	89.9%	98.8%	17.9%	96.5%	98.3%	40.6%	99.4%	95.7%	42.9%	40.8%	Activity [21]: 16.9%; Activity [22]: 16.6%; Activity [23]: 72.5%; Activity [24]: 77.5%
O=C(Oc1ccc2c(c1)OCO2)c1c(Cl)cccc1Cl	76.4%	68.2%	60.6%	84.3%	72.9%	75.8%	29.9%	60.8%	72.7%	14.3%	75.8%	83.4%	14%	80.2%	77.1%	33.8%	82.6%	75%	32.7%	34.4%	Activity [21]: 14.1%; Activity [22]: 13%; Activity [23]: 56.9%; Activity [24]: 65.4%
O=C(Oc1ccc2c(c1)OCO2)c1cccc(Cl)c1Cl	60.4%	54.5%	47.9%	66.2%	58.6%	60.5%	23.9%	48.8%	57.5%	11.3%	59.6%	65.5%	11.1%	64.4%	61%	27.1%	66.4%	59.9%	26.4%	27%	Activity [21]: 11.3%; Activity [22]: 10.4%; Activity [23]: 45.4%; Activity [24]: 51.3%
O=c1oc2ccc3c(c2c2ccccc12)OCO3	87.4%	82%	69.3%	90.7%	81.8%	91.1%	35.9%	68.2%	83.2%	15.4%	81.6%	89.8%	16.1%	90%	88.2%	37.9%	92.7%	90.2%	38.9%	37%	Activity [21]: 15.8%; Activity [22]: 15.6%; Activity [23]: 68.3%; Activity [24]: 70.4%
O=C(Oc1ccc2c(c1)OCO2)c1cc(Cl)ccc1Cl	74.2%	63.5%	58.9%	76.1%	67.3%	70.5%	27.9%	56.1%	70.7%	12.9%	68.5%	75.3%	13.6%	74%	74.9%	31.1%	76.2%	69.8%	32.6%	31.1%	Activity [21]: 13%; Activity [22]: 12.1%; Activity [23]: 52.9%; Activity [24]: 59%
O=c1oc2ccc3c(c2c2ccc(Cl)cc12)OCO3	92.6%	84.2%	73.5%	94.3%	85.8%	93.5%	36.9%	71.5%	88.2%	16.1%	84.9%	93.4%	17%	94.4%	93.6%	39.7%	97.2%	92.6%	40.8%	38.5%	Activity [21]: 16.6%; Activity [22]: 16.1%; Activity [23]: 70.1%; Activity [24]: 73.2%
O=C(Oc1ccc2c(c1)OCO2)c1ccc(Cl)cc1Cl	69.9%	59.7%	55.5%	75.7%	65.7%	66.3%	26.2%	54.8%	66.6%	12.9%	68.1%	74.9%	12.8%	72.3%	70.6%	30.4%	74.5%	65.6%	30.7%	30.9%	Activity [21]: 12.7%; Activity [22]: 11.4%; Activity [23]: 49.7%; Activity [24]: 58.7%
O=C(Oc1ccc2c(c1)OCO2)c1ccccc1Cl	77.5%	69.5%	61.5%	85.6%	73.7%	77.2%	30.5%	61.4%	73.8%	14.6%	77%	84.7%	14.2%	81.1%	78.2%	34.1%	83.5%	76.5%	34.4%	34.9%	Activity [21]: 14.2%; Activity [22]: 13.3%; Activity [23]: 57.9%; Activity [24]: 66.4%
Oc1ccc2c(c1)OCO2	70.8%	63.3%	56.2%	82.6%	66.1%	70.3%	27.8%	55.1%	67.4%	12.4%	75.4%	81.9%	13%	72.8%	71.5%	30.6%	74.9%	69.6%	30.2%	29.7%	Activity [21]: 12.8%; Activity [22]: 12.1%; Activity [23]: 52.7%; Activity [24]: 56.4%

— ChEMBL document CHEMBL4673330, “Preparations and antioxidant activities of sesamol and it's derivatives” (Bioorg Med Chem Lett, 2021)
